Experiments:
Type in all cases: functional, cell-based
U-251 = assay: Cytotoxicity against human U251 cells by MTT assay
Method in brief: (§1)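 Cells grown in RPMI-1640 with 10% fetal calf serum plus penicillin and streptomycin, 37 °C, 5% CO₂. Compounds in DMSO, final ≤2% (v/v), tested in 96-well cultures with MTT staining. IC₅₀ = concentration cutting optical density 50% versus untreated cells; three replicate wells per point; mean of three independent determinations.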

SCaBER = assay: Cytotoxicity against human SCaBER cells by MTT assay; method in brief: as §1
A-375 = assay: Cytotoxicity against human A375 cells by MTT assay; method in brief: as §1
KB = assay: Cytotoxicity against human KB cells by MTT assay; method in brief: as §1
CWR22R = assay: Cytotoxicity against human 22Rv1 cells by MTT assay; method in brief: as §1
OS-RC-2 = assay: Cytotoxicity against human OS-RC2 cells by MTT assay; method in brief: as §1
786-0 = assay: Cytotoxicity against human 786-0 cells by MTT assay; method in brief: as §1
A549 = assay: Cytotoxicity against human A549 cells by MTT assay; method in brief: as §1
[1] = Cytotoxicity against human Blu-87 cells by MTT assay; method in brief: as §1
HT-29 = assay: Cytotoxicity against human HT-29 cells by MTT assay; method in brief: as §1
769-P = assay: Cytotoxicity against human 769-P cells by MTT assay; method in brief: as §1
BGC-823 = assay: Cytotoxicity against human BGC823 cells by MTT assay; method in brief: as §1
MCF7 = assay: Cytotoxicity against human MCF7 cells by MTT assay; method in brief: as §1
HeLa = assay: Cytotoxicity against human HeLa cells by MTT assay; method in brief: as §1
HepG2 = assay: Cytotoxicity against human HepG2 cells by MTT assay; method in brief: as §1
Bel-7402 = assay: Cytotoxicity against human Bel7402 cells by MTT assay; method in brief: as §1

CCCCOc1ccc2c3cc[n+](Cc4ccccc4)c(C)c3n(CC(C)C)c2c1
IC50 (U-251): 1.8 µM
IC50 (SCaBER): 9.7 µM
IC50 (A-375): 2.1 µM
IC50 (KB): 6 µM
IC50 (CWR22R): < 1.6 µM
IC50 (OS-RC-2): 5.8 µM
IC50 (786-0): 2.4 µM
IC50 (A549): 2.2 µM
IC50 [1]: 8.9 µM
IC50 (HT-29): 4 µM
IC50 (769-P): 2.3 µM

CCOc1ccc2c3cc[n+](Cc4ccccc4)c(C)c3n(CC)c2c1
IC50 (U-251): 15.2 µM
IC50 (SCaBER): 19.8 µM
IC50 (A-375): 6.8 µM
IC50 (KB): 4.6 µM
IC50 (OS-RC-2): 7.8 µM
IC50 (786-0): 9.6 µM
IC50 (A549): 11.2 µM
IC50 [1]: 23.4 µM
IC50 (HT-29): 10.2 µM
IC50 (769-P): 6.4 µM

CCn1c2cc(OCc3ccccc3)ccc2c2ccnc(C)c21
IC50 (BGC-823): 17.2 µM
IC50 (MCF7): > 100 µM
IC50 (HeLa): > 100 µM
IC50 (HepG2): 15.5 µM
IC50 (Bel-7402): > 100 µM

CCCCCCCCCCOc1ccc2c3ccnc(C)c3n(CCCC)c2c1
IC50 (HeLa): > 100 µM
IC50 (HepG2): > 100 µM

Cc1nccc2c3ccc(OCc4c(F)c(F)c(F)c(F)c4F)cc3n(CCCc3ccccc3)c12
IC50 (HepG2): > 100 µM

CCCCCCCCOc1ccc2c3ccnc(C)c3n(CCCc3ccccc3)c2c1
IC50 (HeLa): > 100 µM
IC50 (HepG2): > 100 µM

CCCCn1c2cc(OCC(C)C)ccc2c2ccnc(C)c21
IC50 (U-251): 32.3 µM
IC50 (SCaBER): 15.9 µM
IC50 (A-375): 18.4 µM
IC50 (BGC-823): 23.4 µM
IC50 (KB): 19.4 µM
IC50 (MCF7): 21.6 µM
IC50 (OS-RC-2): 30.5 µM
IC50 (786-0): 14.4 µM
IC50 (HeLa): 40.7 µM
IC50 (A549): 30 µM
IC50 [1]: 17.4 µM
IC50 (HepG2): 15.3 µM
IC50 (HT-29): 20.1 µM
IC50 (Bel-7402): 25.6 µM
IC50 (769-P): 4 µM

CCCCn1c2cc(OC(CC)CC)ccc2c2ccnc(C)c21
IC50 (U-251): 25.1 µM
IC50 (SCaBER): 43.8 µM
IC50 (A-375): 18.8 µM
IC50 (BGC-823): 16.7 µM
IC50 (KB): 19.8 µM
IC50 (MCF7): 5.4 µM
IC50 (OS-RC-2): 26.9 µM
IC50 (786-0): 13.4 µM
IC50 (HeLa): 28.2 µM
IC50 (A549): 21 µM
IC50 [1]: 16 µM
IC50 (HepG2): 15.6 µM
IC50 (HT-29): 25.1 µM
IC50 (Bel-7402): 21.5 µM
IC50 (769-P): 22.2 µM

CCCCn1c2cc(OCC(O)C(F)(F)F)ccc2c2ccnc(C)c21 (centres undefined)
IC50 (BGC-823): 96.4 µM
IC50 (MCF7): 33.1 µM
IC50 (HeLa): > 100 µM
IC50 (HepG2): > 100 µM
IC50 (Bel-7402): 62 µM

CCCCCCCCOc1ccc2c3ccnc(C)c3n(CCCC)c2c1
IC50 (BGC-823): 15.4 µM
IC50 (MCF7): 13.6 µM
IC50 (HeLa): > 100 µM
IC50 (HepG2): 13.6 µM
IC50 (Bel-7402): > 100 µM

CCCCn1c2cc(OCc3ccccc3)ccc2c2ccnc(C)c21
IC50 (SCaBER): 39.7 µM
IC50 (A-375): 28.6 µM
IC50 (BGC-823): 17.2 µM
IC50 (KB): 45 µM
IC50 (MCF7): 16.9 µM
IC50 (786-0): 10.1 µM
IC50 (HeLa): 47 µM
IC50 (A549): 18.1 µM
IC50 [1]: 32.7 µM
IC50 (HepG2): 17.8 µM
IC50 (HT-29): 26.8 µM
IC50 (Bel-7402): > 100 µM
IC50 (769-P): 17.1 µM

CCCCn1c2cc(OCc3c(F)c(F)c(F)c(F)c3F)ccc2c2ccnc(C)c21
IC50 (BGC-823): 18.3 µM
IC50 (MCF7): > 100 µM
IC50 (HeLa): > 100 µM
IC50 (HepG2): 13.6 µM
IC50 (Bel-7402): > 100 µM

CCCCn1c2cc(OCCCc3ccccc3)ccc2c2ccnc(C)c21
IC50 (U-251): 29.9 µM
IC50 (SCaBER): 20.3 µM
IC50 (A-375): 21.5 µM
IC50 (BGC-823): 13.8 µM
IC50 (KB): 41.6 µM
IC50 (CWR22R): 40.5 µM
IC50 (MCF7): 16 µM
IC50 (786-0): 12.9 µM
IC50 (HeLa): 24.7 µM
IC50 (A549): 28.1 µM
IC50 [1]: 26.9 µM
IC50 (HepG2): 15.6 µM
IC50 (HT-29): 51.2 µM
IC50 (Bel-7402): > 100 µM
IC50 (769-P): 21.3 µM

Cc1nccc2c3ccc(OCC(C)C)cc3n(CC(C)C)c12
IC50 (U-251): 49.6 µM
IC50 (SCaBER): 28.8 µM
IC50 (A-375): 22.2 µM
IC50 (BGC-823): 26.6 µM
IC50 (KB): 27.5 µM
IC50 (MCF7): 29.4 µM
IC50 (OS-RC-2): 30.5 µM
IC50 (786-0): 18.1 µM
IC50 (HeLa): 32.3 µM
IC50 (A549): 32.4 µM
IC50 [1]: 32.3 µM
IC50 (HepG2): 36.8 µM
IC50 (HT-29): 35.3 µM
IC50 (Bel-7402): 42.6 µM
IC50 (769-P): 30.8 µM

CCCCCCCCCCOc1ccc2c3ccnc(C)c3n(CC(C)C)c2c1
IC50 (BGC-823): 74.1 µM
IC50 (MCF7): > 100 µM
IC50 (HeLa): 2 µM
IC50 (HepG2): > 100 µM
IC50 (Bel-7402): > 100 µM

Cc1nccc2c3ccc(OCCCc4ccccc4)cc3n(CC(C)C)c12
IC50 (BGC-823): 18.5 µM
IC50 (MCF7): 19.5 µM
IC50 (HeLa): 27.6 µM
IC50 (HepG2): 27.7 µM
IC50 (Bel-7402): > 100 µM

CCCCOc1ccc2c3ccnc(C)c3n(CCCc3ccccc3)c2c1
IC50 (BGC-823): 14 µM
IC50 (MCF7): 68.9 µM
IC50 (HeLa): 88.7 µM
IC50 (HepG2): 12.4 µM
IC50 (Bel-7402): 34.8 µM

Cc1nccc2c3ccc(OCC(C)C)cc3n(CCCc3ccccc3)c12
IC50 (BGC-823): 23 µM
IC50 (MCF7): > 100 µM
IC50 (HeLa): > 100 µM
IC50 (HepG2): 12.9 µM
IC50 (Bel-7402): 39.3 µM

CC(C)=CCOc1ccc2c3ccnc(C)c3n(CCCc3ccccc3)c2c1
IC50 (BGC-823): 32.3 µM
IC50 (MCF7): > 100 µM
IC50 (HeLa): > 100 µM
IC50 (HepG2): 21.1 µM
IC50 (Bel-7402): 24.7 µM

Cc1nccc2c3ccc(OCCCc4ccccc4)cc3n(CCCc3ccccc3)c12
IC50 (BGC-823): 19.8 µM
IC50 (MCF7): > 100 µM
IC50 (HeLa): > 100 µM
IC50 (HepG2): 16.7 µM
IC50 (Bel-7402): > 100 µM

CCCCOc1ccc2c3cc[n+](Cc4ccccc4)c(C)c3n(CC)c2c1
IC50 (U-251): 14.2 µM
IC50 (SCaBER): 21.8 µM
IC50 (A-375): 6.9 µM
IC50 (BGC-823): 10.9 µM
IC50 (KB): < 1.7 µM
IC50 (MCF7): 5.9 µM
IC50 (OS-RC-2): 8.8 µM
IC50 (786-0): 7.8 µM
IC50 (HeLa): 2.4 µM
IC50 (A549): 13 µM
IC50 [1]: 22.9 µM
IC50 (HepG2): 10 µM
IC50 (HT-29): 6.4 µM
IC50 (Bel-7402): 2.9 µM
IC50 (769-P): 4.6 µM

CCn1c2cc(OCc3ccccc3)ccc2c2cc[n+](Cc3ccccc3)c(C)c21
IC50 (U-251): 16.2 µM
IC50 (SCaBER): 46.3 µM
IC50 (A-375): 12.3 µM
IC50 (BGC-823): 66.1 µM
IC50 (KB): 8.7 µM
IC50 (MCF7): 67.6 µM
IC50 (OS-RC-2): 15.9 µM
IC50 (786-0): 15.4 µM
IC50 (HeLa): 56.3 µM
IC50 (A549): 19.6 µM
IC50 [1]: 22.1 µM
IC50 (HepG2): 49.9 µM
IC50 (HT-29): 10.9 µM
IC50 (Bel-7402): 3.6 µM
IC50 (769-P): 8.9 µM

CCn1c2cc(OC(C)C)ccc2c2ccnc(C)c21
IC50 (BGC-823): 59.7 µM
IC50 (MCF7): > 100 µM
IC50 (HeLa): 27.6 µM
IC50 (HepG2): 52.6 µM
IC50 (Bel-7402): 43.6 µM

CCCCOc1ccc2c3ccnc(C)c3n(CC)c2c1
IC50 (BGC-823): 15.6 µM
IC50 (MCF7): 18.5 µM
IC50 (HeLa): 29.2 µM
IC50 (HepG2): 16.3 µM
IC50 (Bel-7402): 52.9 µM

CCCCCCCCCCOc1ccc2c3ccnc(C)c3n(CC)c2c1
IC50 (BGC-823): 15.2 µM
IC50 (MCF7): 45.9 µM
IC50 (HeLa): > 100 µM
IC50 (HepG2): 14.1 µM
IC50 (Bel-7402): > 100 µM

CCn1c2cc(OCc3c(F)c(F)c(F)c(F)c3F)ccc2c2ccnc(C)c21
IC50 (BGC-823): > 100 µM
IC50 (MCF7): > 100 µM
IC50 (HeLa): > 100 µM
IC50 (HepG2): > 100 µM
IC50 (Bel-7402): > 100 µM

— ChEMBL document CHEMBL2311271 (Eur J Med Chem, 2013)
